Data taken from ChEMBL document CHEMBL4622933, “Targeting the TS dimer interface in bifunctional Cryptosporidium hominis TS-DHFR from parasitic protozoa: Virtual screening identifies novel TS allosteric inhibitors” (Bioorg Med Chem Lett, 2020).
Activity calls are given as the source filed them. No cut-off for these calls is given here.

Columns and labels:
[1] = tested on: Cryptosporidium hominis; assay: Inhibition of Cryptosporidium hominis thymidylate synthase assessed as H2F formation at 500 uM preincubated for 30 mins followed by addition of radiolabelled CH2H4F and dUMP by HPLC-coupled flow scintillation analysis relative to control
Method in brief: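 Bifunctional C. hominis TS-DHFR is preincubated with compound for 30 min, then dUMP and radiolabelled CH2H4F are added to start the reaction. TS turnover of CH2H4F to H2F is followed by HPLC with radioactivity flow detection, and results are expressed as % inhibition.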

[2] = tested on: Cryptosporidium hominis; assay: Inhibition of Cryptosporidium hominis dihydrofolate reductase assessed as H4F formation at 500 uM preincubated for 30 mins followed by addition of radiolabelled H2F and dUMP by HPLC-coupled flow scintillation analysis relative to control
Method in brief: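 DHFR activity of bifunctional C. hominis TS-DHFR uses a radiometric assay. Conversion of radiolabelled H2F to H4F is followed by HPLC, and % inhibition is reported. The assay is run as a counter-screen for compound aggregation and nonspecific effects.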

[3] = Selectivity index, ratio of inhibition of human TS to inhibition of Cryptosporidium hominis thymidylate synthase-dihydrofolate reductase
[4] = biological target: Thymidylate synthase (TS) (Homo sapiens, UniProt P04818); assay: Inhibition of human TS at 500 uM relative to control; conditions: human thymidylate synthase enzyme (single protein)
Method in brief: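 Human TS enzyme is incubated with compound in the absence of dUMP, then TS activity is measured.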

[5] = Inhibition of Cryptosporidium hominis thymidylate synthase assessed as H2F formation preincubated for 30 mins followed by addition of radiolabelled CH2H4F and active dUMP by HPLC-coupled flow scintillation analysis
[6] = Inhibition of Cryptosporidium hominis thymidylate synthase assessed as H2F formation preincubated for 30 mins followed by addition of radiolabelled CH2H4F and inactive dUMP by HPLC-coupled flow scintillation analysis

Chain of Thymidylate synthase (TS) (P04818 whole entry): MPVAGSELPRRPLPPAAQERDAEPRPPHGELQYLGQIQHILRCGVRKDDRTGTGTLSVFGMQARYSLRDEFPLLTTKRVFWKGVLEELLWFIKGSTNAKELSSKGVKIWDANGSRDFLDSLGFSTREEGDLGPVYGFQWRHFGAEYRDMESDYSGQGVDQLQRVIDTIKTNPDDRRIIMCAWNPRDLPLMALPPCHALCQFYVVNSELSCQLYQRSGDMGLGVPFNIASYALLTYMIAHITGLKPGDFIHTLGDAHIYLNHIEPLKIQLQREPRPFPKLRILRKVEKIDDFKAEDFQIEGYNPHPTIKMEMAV

Row | Compound | inhibition [1] | also measured
1 | COc1ccc(Cn2c(=O)c3[nH]cnc3n(-c3cccc([S+](C)[O-])c3)c2=O)cc1 (centres undefined) | < 5% | 
2 | COc1cc(C(=O)O)ccc1OCC(O)CNCc1ccc2c(c1)OCO2 (centres undefined) | < 5% | 
3 | COc1cc(C(C)=O)ccc1OCC(O)CNCc1ccc2c(c1)OCO2 (centres undefined) | 20% | 
4 | OC(CNCc1ccc2c(c1)OCO2)COc1ccc(Br)cc1 (centres undefined) | 26% | 
5 | Cc1ccc(OCC(O)CNCc2ccc3c(c2)OCO3)cc1C (centres undefined) | 55% | 
6 | CC(C)(CC(=O)O)CC(=O)NCc1c(Cl)cccc1Oc1ccccc1 | inactive | 
7 | OC(CNCc1ccc2c(c1)OCO2)COc1ccc(Cl)c(Cl)c1 (centres undefined) | 83% | inhibition [2]: 60%
8 | OC(CNCc1ccc2c(c1)OCO2)COc1ccc(-c2ccccc2)cc1 (centres undefined) | 87% | inhibition [2]: 26%
9 | Cc1cc(Cl)cc(Br)c1OCC(O)CNCc1ccc2c(c1)OCO2 (centres undefined) | 83% | Ratio [3]: 2; inhibition at 500 µM [4]: 50%; inhibition [2]: 19%; IC50 [5]: 304 µM; IC50 [6]: 172 µM
10 | COc1ccccc1OCC(O)CNCc1ccc2c(c1)OCO2 (centres undefined) | < 5% | 
11 | OC(CNCc1ccc2c(c1)OCO2)CSc1ccccc1 (centres undefined) | 34% | 
12 | OC(CNCc1ccc2c(c1)OCO2)CSc1cccs1 (centres undefined) | 43% | 
13 | Cc1ccccc1-n1c(=O)n(Cc2ccc(C(=O)O)cc2)c(=O)c2[nH]cnc21 | < 5% | 
14 | O=C(O)CCC(=O)Nc1ccc(S(=O)(=O)Nc2ccc(C(F)(F)F)cc2)cc1 | inactive | 
15 | OC(CNCc1ccc2c(c1)OCO2)COc1ccc(F)cc1 (centres undefined) | 7% | 
16 | OC(CNCc1ccc2c(c1)OCO2)COc1ccc(-c2csnn2)cc1 (centres undefined) | 76% | inhibition [2]: 6%
17 | CC(=O)c1ccc(OCC(O)CNCc2ccc3c(c2)OCO3)cc1 (centres undefined) | 55% | 
18 | CCOC(=O)CNC(=O)CSc1nc2ccccc2c(=O)[nH]1 | inactive | 
19 | CCCCNC1N=C(c2ccccc2)c2ccccc2N(C)C1=O (centres undefined) | 15% | 
20 | Cc1ccc(C)c(OCC(O)CNCc2ccc3c(c2)OCO3)c1C (centres undefined) | 48% | 
21 | COc1cc(NC(=O)NCc2cccnc2)cc(C(F)(F)F)c1 | 46% | 
